Where only a bound is given, the exact number is not on record here.

A short description of data set [1]: Plasma clearance in rhesus monkey at 2 mg/kg, iv by LC/MS/MS analysis. More on the design: dose 2 mg/kg, route intravenous. It is filed as ADME, organism-based, Macaca mulatta. An outline of the steps: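 Fasted animals received an IV bolus in DMSO at 1.0 ml/kg for rats and 0.1 ml/kg for dogs and rhesus monkeys, at 2 mg/kg; n = 3 per species. Blood was drawn into EDTA tubes at set times, and plasma was separated by centrifugation and stored at −70°C. Drug was quantified by LC/MS/MS after protein precipitation.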

The subject of data set [2] is Hepatitis C virus. The data set is described as follows: Antiviral activity against Hepatitis C virus containing NS3/4a Con1 sequence by transient cell-base protease activity. In kind it is functional, organism-based, Hepacivirus hominis.
For the next data set, the target named is T1, Neutrophil elastase (Homo sapiens, UniProt P08246).
T1 sequence (P08246 whole entry): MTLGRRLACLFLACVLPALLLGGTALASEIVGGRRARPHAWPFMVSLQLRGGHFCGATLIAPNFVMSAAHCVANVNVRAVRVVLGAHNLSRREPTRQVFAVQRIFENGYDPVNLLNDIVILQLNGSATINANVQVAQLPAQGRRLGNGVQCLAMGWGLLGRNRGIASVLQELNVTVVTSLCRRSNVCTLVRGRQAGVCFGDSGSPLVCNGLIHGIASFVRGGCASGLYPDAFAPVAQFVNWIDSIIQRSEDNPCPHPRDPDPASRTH
The data set is described as follows: Inhibition of human Neutrophil elastase 2.

The target in data set [3] is Chymotrypsin-like elastase family member 1 (Homo sapiens, UniProt Q9UNI1). The experiment in a line: Inhibition of human Pancreatic elastase 1.
Sequence of Chymotrypsin-like elastase family member 1 (Q9UNI1 whole entry): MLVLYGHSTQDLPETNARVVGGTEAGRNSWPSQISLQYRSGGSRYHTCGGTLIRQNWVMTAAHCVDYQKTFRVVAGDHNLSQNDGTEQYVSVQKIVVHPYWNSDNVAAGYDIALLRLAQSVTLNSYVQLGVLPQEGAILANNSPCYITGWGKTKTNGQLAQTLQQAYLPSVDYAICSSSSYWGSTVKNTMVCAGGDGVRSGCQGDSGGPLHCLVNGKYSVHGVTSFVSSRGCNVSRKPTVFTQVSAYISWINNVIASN
Data set [4] relates to Hepatitis C virus. The data set is described as follows: Antiviral activity against Hepatitis C virus containing NS3/R155K protease mutant activity by TaqMan-based assay. It is filed as functional, organism-based, Hepacivirus hominis. An outline of the steps: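 Panel of stable HCV replicon cell lines carrying NS3 protease mutations. Replicon RNA read out by a TaqMan-based assay, and EC50 values determined.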

Data set [5] deals with Hepatitis C virus. The data set is described as follows: Antiviral activity against Hepatitis C virus containing NS3/4a H77 sequence by transient cell-base protease activity. In kind it is functional, organism-based, Hepacivirus hominis.
In data set [6] the test system is Hepatitis C virus. The experiment in a line: Antiviral activity against Hepatitis C virus containing NS3/4a ps36 sequence by transient cell-base protease activity. In kind it is functional, organism-based, Hepacivirus hominis. An outline of the steps:
(§1)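 Transient cell-based phenotype assay of protease activity, using NS3/4A sequences cloned from plasma of HCV-infected patients. EC50s were determined.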

Data set [7] relates to Hepatitis C virus. The experiment in a line: Antiviral activity against Hepatitis C virus containing NS3/4a ps20 sequence by transient cell-base protease activity. In kind it is functional, organism-based, Hepacivirus hominis. The method in brief:
as §1

A short description of data set [8]: Inhibition of Hepatitis C virus genotype 2a NS3/4A protease activity. More on the design: species or system Hepatitis C virus subtype 2a. The method in brief:
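Recombinant NS3/4A protease was expressed in and purified from E. coli. Inhibition was measured by a time-resolved, internally quenched fluorescence assay at low enzyme concentration. Kis were reported.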

A further data set addresses Serine protease 1 (Homo sapiens, UniProt P07477). The data set is described as follows: Inhibition of human Trypsin activity.
Data set [9] can be described thus: AUC (0-24 hrs) in dog at 2 mg/kg, iv by LC/MS/MS analysis. In kind it is ADME, organism-based, Canis lupus familiaris. More on the design: time < 24 hr, dose 2 mg/kg, route intravenous. The settings on record: plasma. An outline of the steps: (§2)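 Fasted animals received an intravenous bolus in DMSO at 1.0 ml/kg (rat), 0.1 ml/kg (dog) or 0.1 ml/kg (rhesus), with n = 3. Blood was drawn into EDTA tubes, and plasma was separated by centrifugation and stored at −70°C. Drug was quantified by LC/MS/MS after protein precipitation.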

Data set [10] can be described thus: AUC (0-24 hrs) in rat at 2 mg/kg, iv by LC/MS/MS analysis. Particulars: plasma. Further details: time < 24 hr, dose 2 mg/kg, route intravenous. It is filed as ADME, organism-based. An outline of the steps:
as §2

For data set [11], the system named is Hepatitis C virus. The data set is described as follows: Antiviral activity against Hepatitis C virus genotype 2a infected in […] cell by cell-based HCV replicon assay in presence of 10% fetal bovine serum. It is filed as functional, organism-based, Hepacivirus hominis.
Data set [12] has as its system Hepatitis C virus. The experiment in a line: Antiviral activity against Hepatitis C virus containing NS3/Q41R protease mutant activity by TaqMan-based assay. It is filed as functional, organism-based, Hepacivirus hominis.
Data set [13] relates to Hepatitis C virus. The data set is described as follows: Antiviral activity against Hepatitis C virus containing NS3/4a ps32 sequence by transient cell-base protease activity. In kind it is functional, organism-based, Hepacivirus hominis. The method in brief: as §1
Data set [14] concerns Hepatitis C virus. The experiment in a line: Antiviral activity against Hepatitis C virus containing NS3/D168Y protease mutant activity by TaqMan-based assay. In kind it is functional, organism-based, Hepacivirus hominis.
Data set [15] relates to Hepatitis C virus. The experiment in a line: Antiviral activity against Hepatitis C virus containing NS3/4a ps31 sequence by transient cell-base protease activity. In kind it is functional, organism-based, Hepacivirus hominis. An outline of the steps:
as §1

The target in a further data set is Cathepsin B (Homo sapiens, UniProt P07858). The experiment in a line: Inhibition of human Cathepsin B.
Another data set concerns the target T2, Cathepsin F (Homo sapiens, UniProt Q9UBX1).
T2 sequence (Q9UBX1 whole entry): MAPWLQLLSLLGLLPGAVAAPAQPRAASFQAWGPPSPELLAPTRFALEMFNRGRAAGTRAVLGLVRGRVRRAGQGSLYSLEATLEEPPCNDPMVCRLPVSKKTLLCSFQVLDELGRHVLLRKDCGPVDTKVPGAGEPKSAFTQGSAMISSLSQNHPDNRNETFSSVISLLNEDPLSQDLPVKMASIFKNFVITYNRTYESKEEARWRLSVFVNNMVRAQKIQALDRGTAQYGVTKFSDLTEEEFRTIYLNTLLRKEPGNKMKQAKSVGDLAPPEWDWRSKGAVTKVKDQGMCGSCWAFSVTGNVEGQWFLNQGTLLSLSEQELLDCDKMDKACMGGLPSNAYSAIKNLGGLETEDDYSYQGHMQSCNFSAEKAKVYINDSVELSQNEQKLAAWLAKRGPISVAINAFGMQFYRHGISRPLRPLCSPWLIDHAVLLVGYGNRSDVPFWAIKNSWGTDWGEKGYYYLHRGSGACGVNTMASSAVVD
The data set is described as follows: Inhibition of human Cathepsin F.

The next data set deals with T3, Chymase (Homo sapiens, UniProt P23946).
T3 sequence (P23946 whole entry): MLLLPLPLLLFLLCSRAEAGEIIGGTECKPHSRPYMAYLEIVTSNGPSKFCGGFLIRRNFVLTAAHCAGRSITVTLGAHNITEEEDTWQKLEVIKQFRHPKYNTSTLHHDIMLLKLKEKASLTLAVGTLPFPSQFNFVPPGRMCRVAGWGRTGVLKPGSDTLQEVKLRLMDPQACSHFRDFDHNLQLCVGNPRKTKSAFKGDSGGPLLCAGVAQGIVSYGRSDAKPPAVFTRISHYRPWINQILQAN
The data set is described as follows: Inhibition of human Chymase.

The nature of data set [16]: AUC (0-24 hrs) in rhesus monkey at 5 mg/kg, po by LC/MS/MS analysis. It is filed as ADME, organism-based, Macaca mulatta. Further details: time < 24 hr, dose 5 mg/kg, route oral. Particulars: plasma. The method in brief:
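Dosed orally as a solution in polyethylene glycol 400 (2.0 ml/kg), with n = 3. EDTA plasma was centrifuged off and held at −70°C. Drug levels were determined by LC/MS/MS following protein precipitation.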

Another data set deals with T4, Cathepsin L2 (Homo sapiens, UniProt O60911).
T4 sequence (O60911 whole entry): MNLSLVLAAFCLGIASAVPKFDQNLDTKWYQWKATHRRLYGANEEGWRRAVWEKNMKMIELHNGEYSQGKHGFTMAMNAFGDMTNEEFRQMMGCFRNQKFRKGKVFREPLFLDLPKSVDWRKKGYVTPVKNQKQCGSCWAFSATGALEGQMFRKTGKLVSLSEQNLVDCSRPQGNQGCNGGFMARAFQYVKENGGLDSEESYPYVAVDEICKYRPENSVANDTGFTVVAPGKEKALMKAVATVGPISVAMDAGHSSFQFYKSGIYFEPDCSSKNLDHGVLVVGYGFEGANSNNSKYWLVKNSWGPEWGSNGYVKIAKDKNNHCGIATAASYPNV
The experiment in a line: Inhibition of human Cathepsin V.

Sequence of Serine protease 1 (P07477 whole entry): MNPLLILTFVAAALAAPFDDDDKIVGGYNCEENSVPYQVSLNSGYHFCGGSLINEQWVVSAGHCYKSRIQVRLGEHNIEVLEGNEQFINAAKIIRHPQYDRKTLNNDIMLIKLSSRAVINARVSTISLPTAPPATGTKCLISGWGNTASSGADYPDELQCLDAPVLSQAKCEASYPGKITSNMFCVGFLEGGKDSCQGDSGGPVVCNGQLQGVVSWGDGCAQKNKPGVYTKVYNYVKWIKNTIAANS

For `CC[C@@H]1C[C@]1(NC(=O)[C@@H]1C[C@@H]2CN1C(=O)[C@H](C(C)(C)C)NC(=O)OCC(C)(C)CCCCc1cccc3c1CN(C3)C(=O)O2)C(=O)NS(=O)(=O)C1CC1` [VANIPREVIR], in data set [1], the clearance stood at 18 mL/min/kg. Also, the concentration for a half-maximal effect (EC50) with Hepatitis C virus [2] came out at 4.1 nM; in the data set with Hepatitis C virus [4] it was 350 nM; with Hepatitis C virus [5] it was 4.5 nM; in the data set on Hepatitis C virus [6], 4.9 nM; in the data set on Hepatitis C virus [7], 2.9 nM; in the data set with Hepatitis C virus [11], 15 nM. The concentration for a half-maximal effect (EC50) turned out to be 5.2 nM with Hepatitis C virus [12], 3.8 nM in the data set on Hepatitis C virus [13], 430 nM in the data set on Hepatitis C virus [14] and 3.4 nM in the data set with Hepatitis C virus [15]. In addition, the IC50 (at Neutrophil elastase; in data set [3]; at Serine protease 1; against Cathepsin B; against Cathepsin F; against Chymase) was > 10000 nM throughout. The half-inhibitory concentration (IC50) on Cathepsin L2 is > 10000 nM. The inhibition constant (Ki) in [8] was found to be 1 nM. For the same molecule, the area under the curve AUC(0-t) at 24 h in data set [9] was 4.1 µM·h; in data set [10], 0.6 µM·h; in [16], 0.05 µM·h.
